# Screening data deposited in PubChem BioAssay by Columbia University Molecular Screening Center.
# INS promoter act – TRM-6 insulin promoter activation; activation, % at 2 µM; TRM-6 cells, insulin promoter eGFP reporter, imaging; plate-scaled: unstimulated 0, stimulated control 100; AID 1296; hit rate 0.81% among 130,000;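 active means activation at 2 µM above a set limit, confirmed on inspection of the cell images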;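 further: share of cells whose green reporter signal exceeds an intensity cutoff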
#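 Material: Human fetal islet-derived TRM-6 cells with tamoxifen-inducible insulin promoter–eGFP reporter | Medium: Low-glucose (5.5 mM) medium with tamoxifen | Probe or stimulus: Tamoxifen inducer, 0.75 µM, in seeding medium | Schedule: Tamoxifen pre-incubation 15 h overnight, then compound exposure 48 h at 37 °C | Detection: High-content imaging of fixed cells with Hoechst nuclear stain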
# An asterisk follows results filed as active; [ ] = dose if it differs, or a comment. The full list was thinned out, with hits kept by preference.
SMILES,INS promoter act
Cn1c(SCC2CCCO2)nnc1-c1ccc([N+](=O)[O-])cc1 (stereo unspecified),0.0
Nn1c(Cc2ccccc2)n[nH]c1=S,485.7*
CC(C)NC(=O)c1cc2cc(Br)ccc2oc1=O,128.6*
COc1ccc(O[C@H]2C=C[C@@H](c3ccccc3)O[C@@H]2CO/N=C(\C)CCN2CCCCc3nc(C)c(C)cc32)cc1,104.8
O=C(COC(=O)CCNS(=O)(=O)c1ccc2c(c1)OCCO2)NC1CCCc2ccccc21 (stereo unspecified),9.1
N#Cc1nc(-c2ccco2)oc1N1CCC(Cc2ccccc2)CC1,3.1
CCn1c(=O)cc(OCC(=O)Nc2cc(C)ccn2)c2ccccc21,6.5
COc1ccc(C(=O)CCNc2ccc3c(c2)OCCO3)cc1,356.3*
O=C(Nc1ccccc1N1CCOCC1)c1ccc2c(c1)OCO2,366.7*
O=C(c1cc(COc2ccc(F)cc2F)on1)N1CCSCC1,0.0
O=C(NCc1ccco1)c1ccc(-c2ccccc2Cl)o1,-7.1
CN(CCCNC(=O)CCCOc1cc(=O)n(C)c2ccccc12)Cc1ccccc1,0.0
Cc1ccc2c(Cl)cc(Cl)c(OCC(=O)Nc3cc(C)on3)c2n1,3.3
CCCC(O)(CCN1CCOCC1)c1ccc(Br)cc1 (stereo unspecified),-3.2
Cc1ccc2nsnc2c1S(=O)(=O)NCc1ccc2c(c1)OCO2,0.0
Cc1nnc(SCc2c(Cl)cccc2[N+](=O)[O-])s1,9.5
CCOc1cc(S(=O)(=O)NC2CCCCCC2)ccc1F,420.0*
CCOCCCNC(=O)C(Cc1ccccc1)NC(=O)c1ccco1 (stereo unspecified),123.6
Cc1ccc(S(=O)(=O)NC(c2ccccc2)C(C)C(=O)n2nc(C)cc2C)cc1 (stereo unspecified),117.4*
Cc1ccc(C)c(NC(=O)COC(=O)CNC(=O)c2ccccc2Cl)c1,0.0
O=C(COC(=O)COc1ccccc1)NCc1ccccc1,0.0
COc1cc(CNCc2cccs2)ccc1OCC(=O)NC(C)(C)C,125.0*
Cc1ccc(-c2nnn(CC(=O)N(CC3CCCO3)C(C(=O)NC3CCCC3)c3ccc(O)cc3)n2)o1 (stereo unspecified),6.7
CCN(CC(=O)NCc1ccc(F)cc1)CC(O)COCc1cccc(OC)c1 (stereo unspecified),121.2
CN(C)/C=N/c1sc2c(c1C#N)CC(C)(C)NC2(C)C,271.4
SMILES,INS promoter act
C=CCc1cccc(CNc2nc3ccccc3n2CCN2CCOCC2)c1O,168.8
CC(=O)c1ccc(NC(=O)c2cccs2)cc1,-3.1
CCOC(=O)C(C)Sc1nc2ccccc2c(=O)n1CC (stereo unspecified),425.7*
CC(=O)Nc1ccc(C(=O)Nc2ccc(S(=O)(=O)NCC3CCCO3)cc2)cc1 (stereo unspecified),-6.1
CC1=NC(C(F)(F)F)(C(F)(F)F)C(C#N)=C(C)N1,8.6
CC(C)Cn1[nH]c2c3c(ccc2c1=O)C(=O)c1ccccc1C3=O,0.0
CC1CCN(C(=O)CCc2ccc(S(=O)(=O)NC(C)(C)C)cc2)CC1,7.1
CCn1cc(C(=O)N2CCN(c3ccccn3)CC2)c(=O)c2cc(S(=O)(=O)N(C)C3CCCCC3)ccc21,7.1
CCCCc1ccc(S(=O)(=O)N2CCN(C(=O)c3ccco3)CC2)cc1,7.1
CCC1(C)Cc2ccccc2-c2nc(-c3ccccc3)oc(=O)c21 (stereo unspecified),-6.7
COc1ccc(-c2nc(C)sc2C)cc1,418.8*
CN1CCN(C(c2ccccc2)c2nnnn2Cc2ccccc2)CC1 (stereo unspecified),0.0
O=C(Nc1c(C(=O)NCc2ccco2)cnn1-c1ccccc1)c1cccc(F)c1,287.0*
CC(C)Oc1ccc(C(=O)Nc2ccc(Cl)c(S(=O)(=O)Nc3ccc(Cl)cc3)c2)cc1,-6.7
CCC1=Nc2cc(C(=O)NCCCOC(C)C)ccc2Sc2ccccc21,109.7*
CCC/S(CC1CC1(Cl)Cl)=N\S(=O)(=O)c1ccc(C)cc1 (stereo unspecified),-3.1
CNc1nc(N/N=C/c2ccc([N+](=O)[O-])cc2)nc(Nc2ccccc2)n1,0.0
CCOC(=O)Cn1ncc(-c2ccccc2)c1N,-7.4
N#C/C(=C\c1cc([N+](=O)[O-])c(N2CCOCC2)cc1N1CCOCC1)c1nc2ccccc2[nH]1,-9.1
O=C(Cn1c(=S)[nH]c2ccccc2c1=O)N1CCN(c2ccc(F)cc2)CC1,0.0
C/C(=N\OCC(=O)Nn1c(=O)[nH]c2ccccc2c1=O)c1ccccc1,-5.6
COc1cccc(NC(=O)c2cc(OC)c(OC)c(OC)c2Br)c1,0.0
COc1ccccc1C(C#N)N1N=C(C)CC1(C)C (stereo unspecified),0.0
CC(=O)NS(=O)(=O)c1ccc(NC(=O)c2ccc(Br)o2)cc1,7.4
O=C(NC1CCN(C(=S)NCc2ccco2)CC1)c1cccc(F)c1,0.0
SMILES,INS promoter act
O=C(OCn1ncc(Cl)c(Cl)c1=O)c1ccc(F)cc1,242.9*
CCN(CC)C(=S)SCC(=O)c1ccc(Br)cc1,381.3*
COCCCNC(=S)NNC(=O)c1ccccn1,0.0
CC(C)Oc1ccc(Cc2c(O)nc(NCCCN(C)C)[nH]c2=O)cc1,7.9
O=C(O)c1ccc(C(=O)Nc2cccc(NC(=O)C3CCCO3)c2)cc1 (stereo unspecified),-5.7
COc1cccc2cc(C(C)N(CCCN3CCOCC3)C(=S)Nc3ccc(C)cc3)oc12 (stereo unspecified),-5.9
CCOC(=O)COn1c(SCC(=O)OCC)nc2ccccc2c1=O,3.6
Cc1ccc(NC(=O)Cn2nc(-c3ccccc3Cl)ccc2=O)c(Br)c1,0.0
Cc1ccc(C2=CSC3=NS(=O)(=O)CCN23)cc1,-8.3
Cc1occc1-c1nnc(SCC(=O)c2ccccc2)n1CC1CCCO1 (stereo unspecified),5.6
COCC(C)NC(=O)c1cccc(Cl)c1 (stereo unspecified),0.0
COc1ccc(C(=O)c2sc3nc(-c4ccccc4)ccc3c2N)cc1,207.4*
O=C(C1CCC1)N1CCc2cc(S(=O)(=O)N3CCN(c4ccccn4)CC3)ccc21,-3.7
OCCN1CCN(CCCc2c3c(cc4c2CCC4)CCC3)CC1,182.8
S=C(c1ccc(-c2ccccc2Cl)o1)N1CCOCC1,7.4
COc1cc(OC)c(C(=O)NNC(=S)NC2CCCCC2)cc1OC,7.9
O=S(=O)(NCCSc1nnc(-c2ccco2)n1-c1ccccc1)c1ccccc1,9.7
Cc1noc(C)c1CSc1nc2ccccc2s1,3.1
Nc1ccc2c3c(cccc13)CC2,377.4*
O=C(O)C1CC=CCC1C(=O)Nc1cccc(C(=O)N2CCCCC2)c1 (stereo unspecified),388.2
Cc1sc(N2C(=O)C3C4C=CC(C4)C3C2=O)c(C#N)c1C (stereo unspecified),6.7
COc1ccc(S(=O)(=O)N(C)CC(=O)NCc2cccnc2)cc1Cl,7.1
Clc1ccc(-n2ncc3c(NCC4CCCO4)ncnc32)cc1 (stereo unspecified),0.0
COc1ccc(CC(=O)N2CC(C)CC(C)C2)cc1 (stereo unspecified),2.8
COc1ccc(OC)c(NC(=O)N2CCCC(C(=O)c3ccccc3OC)C2)c1 (stereo unspecified),-6.7
CS(=O)(=O)N(CC(=O)NCc1ccc2c(c1)OCO2)Cc1ccccc1,168.8
CC(C)(C)c1ccc(Cn2nc(CC(=O)O)c3ccccc3c2=O)cc1,272.2*
Cc1ccc(S(=O)(=O)NCC(=O)OCC(=O)Nc2cccc(S(=O)(=O)NC3=NCCCCC3)c2)cc1,-77.8
